Values after ≈ are worked out from the molar mass of the structure shown. Active and inactive are the calls of the source. No cut-off for these calls is given here.

As a reminder, the MIC is the lowest concentration that inhibits growth of the organism. Low values mean greater potency, high ones weaker potency.

Assay [1] relates to Bacillus cereus. Briefly: Antibacterial activity against Bacillus cereus ATCC 14579 measured after overnight incubation. Type of assay: functional, organism-based. The method in brief: (§1)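 Broth microdilution (liquid growth inhibition) in 96-well plates. Overnight Luria Bertoni preculture from one colony at 37 °C with stirring, adjusted to OD620 0.03; 200 μL suspension added to 2-fold serial dilutions of peptide. Plates incubated overnight at 34 °C with shaking (450 rpm), read at OD620. MIC = lowest concentration giving complete growth inhibition; triplicate; gentamicin positive control.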

Assay [2] relates to Pseudomonas aeruginosa. As to the kind of experiment: Antibacterial activity against Pseudomonas aeruginosa ATCC 13388 measured after overnight incubation. Format: functional, organism-based. Put shortly: as §1
In assay [3] the test system is Klebsiella pneumoniae. Briefly: Antibacterial activity against Klebsiella pneumoniae ATCC 11296 measured after overnight incubation. Type of assay: functional, Klebsiella pneumoniae subsp. ozaenae. Put shortly:
(§2)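 Liquid growth inhibition in 96-well microplates. Each strain was precultured overnight in Luria Bertoni at 37 °C with stirring, then diluted to 0.03 OD at 620 nm. 200 μL of this suspension was added to wells holding 2-fold serial dilutions of peptide. Plates were incubated overnight at 34 °C with shaking at 450 rpm and read at 620 nm. MIC, run in triplicate, is the lowest concentration giving complete growth inhibition.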

For assay [4], the system named is Escherichia coli. As to the kind of experiment: Antibacterial activity against Escherichia coli ATCC 8739 measured after overnight incubation. Format: functional. The method in brief: as §2
The subject of assay [5] is Escherichia coli. As to the kind of experiment: Antibacterial activity against Escherichia coli ATCC 8739 up to 140 uM measured after overnight incubation. Type of assay: functional, organism-based. The method in brief: as §2
The subject of assay [6] is Bacillus cereus. Briefly: Antibacterial activity against Bacillus cereus ATCC 14579 up to 140 uM measured after overnight incubation. Format: functional, organism-based. The method in brief:
as §2

In assay [7] the test system is Enterococcus faecalis. As to the kind of experiment: Antibacterial activity against Enterococcus faecalis ATCC 29212 up to 140 uM measured after overnight incubation. Type of assay: functional, organism-based. The method in brief:
as §2

The subject of assay [8] is Pseudomonas aeruginosa. As to the kind of experiment: Antibacterial activity against Pseudomonas aeruginosa ATCC 13388 up to 140 uM measured after overnight incubation. Type of assay: functional, organism-based. Put shortly:
as §2

Assay [9] relates to Klebsiella pneumoniae. As to the kind of experiment: Antibacterial activity against Klebsiella pneumoniae ATCC 11296 up to 140 uM measured after overnight incubation. Type of assay: functional, organism-based. The following applies: Klebsiella pneumoniae subsp. ozaenae. Put shortly: as §2
The test system of the next assay is Staphylococcus aureus. As to the kind of experiment: Antibacterial activity against Staphylococcus aureus ATCC 6538 measured after overnight incubation. Type of assay: functional. Put shortly:
as §2

For assay [10], the system named is Enterococcus faecalis. Briefly: Antibacterial activity against Enterococcus faecalis ATCC 29212 measured after overnight incubation. Type of assay: functional. Put shortly:
as §2

On to GENTAMICIN, for which the minimum inhibitory concentration (MIC) stood at 17.2 µM with Bacillus cereus [1] and 10.5 µM against Pseudomonas aeruginosa [2].
For `O=C(N[C@H](CO)[C@H](O)c1ccc([N+](=O)[O-])cc1)C(Cl)Cl` [CHLORAMPHENICOL], the figures for the minimum inhibitory concentration (MIC) with Klebsiella pneumoniae [3] and with Escherichia coli [4] were 3.17 µM (≈ 1.02 µg/mL) and 19.3 µM (≈ 6.24 µg/mL), respectively.
Consider `CC[C@H](C)[C@H]1NC(=O)[C@H](CC(C)C)NC(=O)[C@@H](CC(C)C)NC(=O)[C@H](CC(C)C)NC(=O)[C@H](C(C)C)NC(=O)[C@@H](Cc2ccc(O)cc2)NC1=O`, for which the outcome in the assay with Escherichia coli [5], with Bacillus cereus [6], with Enterococcus faecalis [7], in the assay on Pseudomonas aeruginosa [8] and in the assay with Klebsiella pneumoniae [9] was inactive. For the same compound, in the assay with Staphylococcus aureus, the lowest concentration to inhibit growth (MIC) was 35 µM (≈ 25 µg/mL).
Consider `CC1(C)S[C@@H]2[C@H](NC(=O)[C@H](N)c3ccccc3)C(=O)N2[C@H]1C(=O)O` [AMPICILLIN], for which the minimum inhibitory concentration (MIC) in the assay on Staphylococcus aureus was 0.11 µM (≈ 0.0384 µg/mL); against Enterococcus faecalis [10], 4.59 µM (≈ 1.6 µg/mL).

(Values after ChEMBL document CHEMBL4130403, “Thermoactinoamide A, an Antibiotic Lipophilic Cyclopeptide from the Icelandic Thermophilic Bacterium Thermoactinomyces vulgaris” (2017).)
